Experimental findings from ChEMBL document CHEMBL1156333 (Bioorg Med Chem, 2010) are described below.

pEC50: −log10 of the molar value. Activity calls are given as the source filed them. The rule behind the calls is not given here. A value given as a limit tells only on which side of the number the result lay.

What is called pEC50 is −log10 of the EC50, conventionally taken in molar units.

Series [1] relates to Respiratory syncytial virus. Briefly: Antiviral activity against Respiratory syncytial virus Long infected in human HeLa cells assessed as inhibition of virus-induced cytopathicity. Type of series: functional, organism-based. A general note: Protection from cytopathic effect is a common read-out in antiviral testing.
Series [2] is described as follows: Cytotoxicity against human HEL cells. Type of series: cell-based. An outline of the steps:
(§1)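 MDCK, HEL and HeLa cultures run alongside the cytopathicity assays received graded compound levels up to 100 μM. Toxicity was scored as the minimum cytotoxic concentration, the lowest level causing a microscopically detectable change in cell morphology.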

The nature of series [3]: Cytotoxicity against human HuH5.2 cells. Type of series: cell-based, Huh-5-2.
In series [4] the test system is Punta Toro virus. Nature of the series: Antiviral activity against Punta Toro virus infected in african green monkey Vero cells assessed as inhibition of virus-induced cytopathicity. It is filed as functional, organism-based.
A short description of series [5]: Cytotoxicity against human HeLa cells. It is filed as cell-based. In short, it runs like this: as §1
For another series, the system named is Hepatitis C virus. Briefly: Antiviral activity against HCV infected in human HuH5.2 cells carrying subgenomic HCV replicon assessed as inhibition of replicon replication by luciferase reporter gene assay. It is filed as functional, organism-based, Hepacivirus hominis. The settings on record: Huh-5-2. An outline of the steps:
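Huh 5-2 cells are Huh 7 cells carrying the subgenomic replicon I389luc-ubi-neo/NS3-3′/5.1. They were maintained in DMEM with 10% heat-inactivated FCS, non-essential amino acids, penicillin/streptomycin and 250 μg/mL G418. Cells were seeded at 5 × 10^3 cells/well in medium without G418 and exposed to compound.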

Series [6] can be described thus: Cytotoxicity against MDCK cells. It is filed as cell-based, Canis lupus familiaris. The settings on record: dog. In short, it runs like this: as §1
The subject of series [7] is Vesicular stomatitis virus. Briefly: Antiviral activity against Vesicular stomatitis virus infected in human HeLa cells assessed as inhibition of virus-induced cytopathicity. It is filed as functional, organism-based.
For another series, the system named is Feline coronavirus. Nature of the series: Antiviral activity against Feline coronavirus assessed as inhibition of virus-induced cytopathicity by cell based assay. The settings on record: Alphacoronavirus 1. It is filed as functional, organism-based.
The test system of series [8] is Mammalian orthoreovirus 1. Nature of the series: Antiviral activity against Reovirus 1 assessed as inhibition of virus-induced cytopathicity by cell based assay. Type of series: functional, organism-based.
The next series has as its system Human respirovirus 3. Briefly: Antiviral activity against Parainfluenza 3 virus assessed as inhibition of virus-induced cytopathicity by cell based assay. Type of series: functional, organism-based.
In series [9] the test system is Human alphaherpesvirus 1. Briefly: Antiviral activity against thymidine kinase deficient ACV resistant Herpes simplex virus 1 KOS assessed as inhibition of virus-induced cytopathicity by cell based assay. It is filed as functional, organism-based. The settings on record: Human alphaherpesvirus 1, KOS.
The subject of another series is Human alphaherpesvirus 2. Briefly: Antiviral activity against Herpes simplex virus 2 assessed as inhibition of virus-induced cytopathicity by cell based assay. Type of series: functional, organism-based.
In series [10] the test system is Vaccinia virus. Nature of the series: Antiviral activity against Vaccinia virus lederle infected in human HEL cells assessed as inhibition of virus-induced cytopathicity. It is filed as functional, organism-based. The settings on record: Orthopoxvirus vaccinia.
Another series has as its system Coxsackievirus B4. Briefly: Antiviral activity against Coxsackievirus B4 assessed as inhibition of virus-induced cytopathicity by cell based assay. Type of series: functional, organism-based. The settings on record: Enterovirus B.
The test system of series [11] is Human immunodeficiency virus 2. Briefly: Antiviral activity against HIV2 ROD infected in human CEM cells assessed as inhibition of syncytia formation after 4 days. It is filed as functional, organism-based. The settings on record: Human immunodeficiency virus 2, ISOLATE ROD, CCRF-CEM, 96 h. An outline of the steps:
(§2)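 Human CEM cells (~3 × 10^5 cells/mL) were infected with ~100 CCID50/mL of HIV-1(IIIB) or HIV-2(ROD) and seeded with compound dilutions. After 4 days at 37 °C, syncytia formation was scored microscopically.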

The test system of the next series is Cytomegalovirus. Nature of the series: Antiviral activity against Cytomegalovirus assessed as inhibition of virus-induced cytopathicity by cell based assay. It is filed as functional, organism-based. The settings on record: Human betaherpesvirus 5.
The test system of another series is Felid alphaherpesvirus 1. Nature of the series: Antiviral activity against Feline herpes virus assessed as inhibition of virus-induced cytopathicity by cell based assay. Type of series: functional, organism-based.
For series [12], the system named is Influenza A virus. Briefly: Antiviral activity against Influenza A virus H3N2 infected in MDCK cells assessed as inhibition of virus-induced cytopathicity. It is filed as functional, organism-based.
The test system of the next series is Sindbis virus. Briefly: Antiviral activity against Sindbis virus assessed as inhibition of virus-induced cytopathicity by cell based assay. Type of series: functional, organism-based.
Series [13] relates to Human immunodeficiency virus 1. Nature of the series: Antiviral activity against HIV1 3B infected in human CEM cells assessed as inhibition of syncytia formation after 4 days. It is filed as functional, organism-based. The settings on record: Human immunodeficiency virus 1, 3B, CCRF-CEM, 96 h. In short, it runs like this:
as §2

Series [14] concerns Human alphaherpesvirus 1. Nature of the series: Antiviral activity against Herpes simplex virus 1 KOS assessed as inhibition of virus-induced cytopathicity by cell based assay. Type of series: functional, organism-based. The settings on record: Human alphaherpesvirus 1, KOS.
Series [15] has as its system Influenza B virus. Nature of the series: Antiviral activity against Influenza B virus infected in MDCK cells assessed as inhibition of virus-induced cytopathicity. It is filed as functional, organism-based.
Series [16] has as its system Punta Toro virus. Nature of the series: Antiviral activity against Punta Toro virus infected in african green monkey Vero cells assessed as inhibition of virus-induced cytopathicity at 100 uM. Type of series: functional, organism-based. An outline of the steps: (§3)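 Confluent monolayers (Vero for Punta Toro, HeLa for RSV strain Long) were infected with 100 CCID50 of virus. After 1–2 h adsorption, residual virus was removed and cells were incubated with the compound, 100 μM being the highest level tested. Cytopathicity was scored when untreated infected controls reached full cytopathic effect.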

Series [17] deals with Vaccinia virus. Nature of the series: Antiviral activity against Vaccinia virus lederle infected in human HEL cells assessed as inhibition of virus-induced cytopathicity at 100 uM. Type of series: functional, organism-based. The settings on record: Orthopoxvirus vaccinia.
The subject of series [18] is Respiratory syncytial virus. Briefly: Antiviral activity against Respiratory syncytial virus Long infected in human HeLa cells assessed as inhibition of virus-induced cytopathicity at 100 uM. It is filed as functional, organism-based. In short, it runs like this: as §3
Series [19] concerns Vesicular stomatitis virus. Briefly: Antiviral activity against Vesicular stomatitis virus infected in human HeLa cells assessed as inhibition of virus-induced cytopathicity at 100 uM. It is filed as functional, organism-based.
Series [20] concerns Influenza B virus. Briefly: Antiviral activity against Influenza B virus infected in MDCK cells assessed as inhibition of virus-induced cytopathicity at 100 uM. It is filed as functional, organism-based.
For series [21], the system named is Influenza A virus. Nature of the series: Antiviral activity against Influenza A virus H3N2 infected in MDCK cells assessed as inhibition of virus-induced cytopathicity at 100 uM. Type of series: functional, organism-based.
Series [22] relates to Vaccinia virus. Briefly: Ratio of compound EC50 over ribavirin EC50 for Vaccinia virus lederle. It is filed as functional, Orthopoxvirus vaccinia.
For series [23], the system named is Punta Toro virus. Briefly: Ratio of compound EC50 over ribavirin antiviral EC50 for Punta Toro virus. Type of series: functional.

Consider `NC(=O)c1ncn([C@@H]2O[C@H](CO)[C@@H](O)[C@H]2O)n1` [RIBAVIRIN], for which the pEC50 in [1] is 4.72; with Punta Toro virus [4], 3.74; in the series on Hepatitis C virus, 4.06. Besides, the MCC in series [2], in [3], in [5] and in series [6] was above 100 µM in each case.
For the molecule `C[C@H](NP(=O)(OC[C@H]1O[C@@H](n2cnc(C(N)=O)n2)[C@H](O)[C@@H]1O)Oc1cccc2ccccc12)C(=O)OCc1ccccc1` (stereo not given in full), the negative-log EC50 (pEC50) was 4.70 in series [7]; 4.35 in [1]; below 4.00 with Feline coronavirus; below 4.00 in [8]; 4.17 with Hepatitis C virus; below 4.00 in the series on Human respirovirus 3. Moreover, the negative logarithm of the EC50 (pEC50) in the series on Human alphaherpesvirus 1 [9] was below 4.00; in the series with Human alphaherpesvirus 2, below 4.00; in the series on Vaccinia virus [10] it was 4.00; with Coxsackievirus B4, below 4.00; in series [11], below 4.00; in the series with Cytomegalovirus, below 4.00. Further, the pEC50 is below 4.00 with Felid alphaherpesvirus 1; 4.74 in the series on Influenza A virus [12]; below 4.00 with Sindbis virus; below 4.00 in series [13]; below 4.00 in the series on Human alphaherpesvirus 1 [14]; 4.85 with Influenza B virus [15]. Also, the MCC in series [2], in series [3], in series [5] and in series [6] was above 100 µM in each case.
On to `NC(=O)c1ncn([C@@H]2O[C@H](COP(=O)(N[C@@H](Cc3ccccc3)C(=O)OCc3ccccc3)Oc3cccc4ccccc34)[C@@H](O)[C@H]2O)n1` (stereo not given in full), for which the pEC50 in [7] is below 4.70; in [1], below 4.70; in the series on Feline coronavirus, below 4.00; in series [8], below 4.00; with Hepatitis C virus it was below 4.15; with Human respirovirus 3 it was below 4.00. Moreover, the pEC50 is below 4.00 in the series with Human alphaherpesvirus 1 [9]; below 4.00 with Human alphaherpesvirus 2; 4.00 in the series on Vaccinia virus [10]; below 4.00 with Coxsackievirus B4; below 4.00 in [11]; below 4.00 in the series on Cytomegalovirus. For the same molecule, the pEC50 (in the series on Felid alphaherpesvirus 1; in the series with Influenza A virus [12]; with Sindbis virus; in [13]; in the series on Human alphaherpesvirus 1 [14]; in the series with Influenza B virus [15]) was below 4.00 each time. Moreover, the inhibition entry (with Punta Toro virus [16]; in the series on Vaccinia virus [17]; in [18]; in series [19]; with Influenza B virus [20]; in the series on Influenza A virus [21]) was “inactive” each time. The MCC in series [2], in series [3], in series [5] and in [6] was above 100 µM throughout.
`NC(=O)c1ncn([C@@H]2O[C@H](COP(=O)(NCC(=O)OCc3ccccc3)Oc3cccc4ccccc34)[C@@H](O)[C@H]2O)n1` (stereo not given in full): the pEC50 in series [1] was 4.24; in the series on Feline coronavirus, below 4.00; in [8], below 4.00; in the series with Human respirovirus 3 it was below 4.00; in the series on Human alphaherpesvirus 1 [9], below 4.00; in the series with Human alphaherpesvirus 2, below 4.00. Further, the pEC50 with Vaccinia virus [10] is 4.70; in the series on Coxsackievirus B4, below 4.00; in series [11] it was below 4.00; with Cytomegalovirus, below 4.00; with Felid alphaherpesvirus 1, below 4.00; in the series with Influenza A virus [12], below 4.70. Further, the pEC50 in the series on Sindbis virus is below 4.00; in series [13] it was below 4.00; in the series with Human alphaherpesvirus 1 [14], below 4.00; with Influenza B virus [15] it was below 4.70. For the same molecule, the MCC (in series [2]; in series [3]; in [5]; in the series with Hepatitis C virus; in [6]) was above 100 µM throughout. Further, the Ratio in the series with Vaccinia virus [22] and in the series on Punta Toro virus [23] was 3 in each case.
